Calls of active or inactive are those of the source. The calls are words filed in the database; no cut-off is given here.
Assays:
MDA-MB-468 [1] = assay: Antiproliferative activity against human MDA-MB-468 cells assessed as cell viability after 96 hrs by CellTiter96 assay; format: functional, cell-based; details: MDA-MB-468, 96 h
[2] = Clearance in Sprague-Dawley rat at 2 mg/kg, iv compound formulated with 5% DMSO, 10% cremophor and 85% water by LC-MS/MS analysis; format: ADME, organism-based; design: dose 2 mg/kg, route intravenous; details: in vivo
[3] = Half life in rat liver microsomes at 1 uM by LC-MS/MS analysis; format: ADME
MDA-MB-231 [4] = assay: Antitumor activity against human MDA-MB-231 cells xenografted in BALB/c nu/nu mouse assessed as tumor volume at 150 mg/kg, po bid for 28 days administered via gavage relative to control; format: functional
Method in brief: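 Female BALB/c nu/nu mice, 5–8 weeks old, implanted subcutaneously in the right flank with 1 × 10⁷ MDA-MB-231 cells in matrigel. Dosing began at about 100 mm³ mean tumour volume; 5 mice/group. Arms: vehicle (5% DMSO, 10% Cremophor in water) IV once daily, 20 mg/kg IV once daily, or 150 mg/kg PO twice daily, for 28 days. Caliper volumes and body weight every 2 days; T/C on day 28.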

Mus musculus = assay: Toxicity in BALB/c nu/nu mouse xenografted with human MDA-MB-231 cells assessed as body weight loss at 150 mg/kg, po bid for 28 days; format: organism-based; design: dose 150 mg/kg, route oral; details: in vivo, 672 h
Method in brief: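 Female BALB/c nu/nu mice, 5–8 weeks old, implanted subcutaneously in the right flank with 1 × 10⁷ MDA-MB-231 cells in matrigel. Treatment began at about 100 mm³ tumor volume; 5 mice per group. Dosing for 28 days: IV 20 mg/kg once daily or PO 150 mg/kg twice daily, in 5% DMSO/10% Cremophor in H₂O; vehicle controls included. Body weight and tumor size (caliper) recorded every 2 days.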

[5] = molecular target: T1, Kinetochore protein NDC80 homolog (Homo sapiens) (UniProt O14777); assay: Inhibition of Hec1/Nek2 interaction in human K562 cells assessed as induction of Nek2 degradation at 10 nM after 24 hrs by western blot analysis; format: cell-based
T1 sequence (whole entry): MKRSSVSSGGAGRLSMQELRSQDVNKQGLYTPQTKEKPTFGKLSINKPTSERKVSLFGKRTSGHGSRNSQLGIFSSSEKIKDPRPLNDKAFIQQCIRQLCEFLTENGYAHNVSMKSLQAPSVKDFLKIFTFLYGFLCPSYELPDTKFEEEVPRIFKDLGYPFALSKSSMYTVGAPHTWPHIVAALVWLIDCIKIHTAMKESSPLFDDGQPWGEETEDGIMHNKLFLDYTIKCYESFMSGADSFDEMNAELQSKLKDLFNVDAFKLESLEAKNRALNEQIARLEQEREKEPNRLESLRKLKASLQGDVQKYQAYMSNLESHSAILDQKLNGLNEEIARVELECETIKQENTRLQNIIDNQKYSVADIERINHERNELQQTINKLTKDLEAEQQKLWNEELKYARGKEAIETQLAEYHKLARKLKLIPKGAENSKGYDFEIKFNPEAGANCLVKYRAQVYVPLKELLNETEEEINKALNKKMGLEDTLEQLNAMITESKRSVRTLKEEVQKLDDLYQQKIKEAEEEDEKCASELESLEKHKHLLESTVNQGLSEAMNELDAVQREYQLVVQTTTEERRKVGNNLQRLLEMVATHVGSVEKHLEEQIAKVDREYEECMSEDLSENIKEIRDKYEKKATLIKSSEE
Method in brief: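 K562 cells exposed to DMSO or to 10, 100 or 1000 nM for 24 h. Nek2 and Hec1 detected by western blot in SDS sample buffer lysates, with actin as loading control and ECL detection.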

[6] = molecular target: T1, Kinetochore protein NDC80 homolog (Homo sapiens); assay: Inhibition of Hec1/Nek2 interaction in human MDA-MB-468 cells assessed as reduction in Hec1 level at 100 nM by western blot analysis; format: cell-based
Method in brief: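 MDA-MB-468 cells treated with compound at 100 nM, with or without MG132 at 500 nM. Lysates made in SDS sample buffer, run on SDS-PAGE and blotted to PVDF. Primary antibodies applied in 3% BSA-TBST, with HRP secondaries and enhanced chemiluminescence detection for Hec1 and Nek2.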

MDA-MB-468 [7] = assay: Induction of mitotic abnormalities in human MDA-MB-468 cells assessed as proportion of cells displaying multipolar spindles at 100 nM after 48 hrs by immunofluorescent staining based microscopy (reference value: […]); format: functional
MDA-MB-468 [8] = assay: Induction of mitotic abnormalities in human MDA-MB-468 cells assessed as proportion of cells displaying chromosomal misalignment at 100 nM after 48 hrs by immunofluorescent staining based microscopy (reference value: 21.4%); format: functional
MDA-MB-468 [9] = assay: Induction of mitotic abnormalities in human MDA-MB-468 cells assessed as proportion of cells displaying chromosomal misalignment at 1000 nM after 48 hrs by immunofluorescent staining based microscopy (reference value: 21.4%); format: functional
HeLa [10] = assay: Induction of apoptosis in human HeLa cells assessed as increase in cleaved caspase-3 level at 1 uM after 24 to 48 hrs by western blot analysis; format: functional, cell-based
Method in brief: (§1)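 HeLa cells given 1.0 μM compound, DMSO, or paclitaxel 100 nM for 24 and 48 h. Lysates made in SDS sample buffer, run on SDS-PAGE and transferred to PVDF. Blots probed for cleaved caspase-3, cleaved PARP, Bcl-2, Mcl-1 and XIAP, with actin as loading control, and detected by HRP-linked ECL.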

HeLa [11] = assay: Induction of apoptosis in human HeLa cells assessed as increase in cleaved PARP level at 1 uM after 24 to 48 hrs by western blot analysis; format: functional, cell-based; method in brief: as §1
U-937 = assay: Growth inhibition of human U937 cells; format: functional
MDA-MB-231 [12] = assay: Growth inhibition of human MDA-MB-231 cells; format: functional
[13] = Growth inhibition of human HAoSMC cells; format: cell-based
[14] = molecular target: Serine/threonine-protein kinase Chk2 (Homo sapiens, UniProt O96017); assay: Inhibition of CHK2 (unknown origin) assessed as [33P] incorporation in substrate by TopCount microplate scintillation counting analysis
Sequence of Serine/threonine-protein kinase Chk2 (O96017 whole entry): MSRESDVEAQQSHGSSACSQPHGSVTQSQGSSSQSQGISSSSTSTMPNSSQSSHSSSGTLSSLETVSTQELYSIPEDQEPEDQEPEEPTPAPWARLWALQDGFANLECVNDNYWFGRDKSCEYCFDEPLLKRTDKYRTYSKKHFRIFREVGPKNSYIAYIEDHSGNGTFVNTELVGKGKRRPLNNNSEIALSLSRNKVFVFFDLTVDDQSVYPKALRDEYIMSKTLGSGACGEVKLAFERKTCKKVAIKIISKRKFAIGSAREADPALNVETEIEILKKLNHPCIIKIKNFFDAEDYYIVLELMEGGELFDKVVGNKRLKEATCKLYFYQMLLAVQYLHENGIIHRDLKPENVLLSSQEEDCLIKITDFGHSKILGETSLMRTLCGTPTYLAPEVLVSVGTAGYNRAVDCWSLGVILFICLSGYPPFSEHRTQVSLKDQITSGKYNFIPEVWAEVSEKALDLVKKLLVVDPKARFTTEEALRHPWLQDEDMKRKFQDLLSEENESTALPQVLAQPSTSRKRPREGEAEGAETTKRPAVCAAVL

Aurora kinase A = Aurora kinase A (Homo sapiens, UniProt O14965); assay: Inhibition of aurora A (unknown origin) assessed as [33P] incorporation in substrate by TopCount microplate scintillation counting analysis
Sequence of Aurora kinase A (O14965 whole entry, canonical isoform): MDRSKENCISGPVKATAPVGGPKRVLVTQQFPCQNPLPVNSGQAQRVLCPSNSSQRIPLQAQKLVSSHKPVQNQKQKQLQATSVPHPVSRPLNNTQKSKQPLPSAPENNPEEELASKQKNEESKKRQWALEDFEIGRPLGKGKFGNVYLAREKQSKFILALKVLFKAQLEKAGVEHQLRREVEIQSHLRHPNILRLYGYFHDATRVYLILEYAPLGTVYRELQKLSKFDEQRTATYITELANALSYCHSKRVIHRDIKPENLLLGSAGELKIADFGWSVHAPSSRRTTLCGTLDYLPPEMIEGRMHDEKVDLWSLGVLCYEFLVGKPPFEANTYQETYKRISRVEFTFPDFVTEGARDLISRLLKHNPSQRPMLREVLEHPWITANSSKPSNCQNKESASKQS

[15] = molecular target: Phosphatidylinositol 4,5-bisphosphate 3-kinase catalytic subunit alpha isoform (Homo sapiens, UniProt P42336); assay: Inhibition of PI3K alpha (unknown origin) assessed as [33P] incorporation in substrate by TopCount microplate scintillation counting analysis
Sequence of Phosphatidylinositol 4,5-bisphosphate 3-kinase catalytic subunit alpha isoform (P42336 whole entry, canonical isoform): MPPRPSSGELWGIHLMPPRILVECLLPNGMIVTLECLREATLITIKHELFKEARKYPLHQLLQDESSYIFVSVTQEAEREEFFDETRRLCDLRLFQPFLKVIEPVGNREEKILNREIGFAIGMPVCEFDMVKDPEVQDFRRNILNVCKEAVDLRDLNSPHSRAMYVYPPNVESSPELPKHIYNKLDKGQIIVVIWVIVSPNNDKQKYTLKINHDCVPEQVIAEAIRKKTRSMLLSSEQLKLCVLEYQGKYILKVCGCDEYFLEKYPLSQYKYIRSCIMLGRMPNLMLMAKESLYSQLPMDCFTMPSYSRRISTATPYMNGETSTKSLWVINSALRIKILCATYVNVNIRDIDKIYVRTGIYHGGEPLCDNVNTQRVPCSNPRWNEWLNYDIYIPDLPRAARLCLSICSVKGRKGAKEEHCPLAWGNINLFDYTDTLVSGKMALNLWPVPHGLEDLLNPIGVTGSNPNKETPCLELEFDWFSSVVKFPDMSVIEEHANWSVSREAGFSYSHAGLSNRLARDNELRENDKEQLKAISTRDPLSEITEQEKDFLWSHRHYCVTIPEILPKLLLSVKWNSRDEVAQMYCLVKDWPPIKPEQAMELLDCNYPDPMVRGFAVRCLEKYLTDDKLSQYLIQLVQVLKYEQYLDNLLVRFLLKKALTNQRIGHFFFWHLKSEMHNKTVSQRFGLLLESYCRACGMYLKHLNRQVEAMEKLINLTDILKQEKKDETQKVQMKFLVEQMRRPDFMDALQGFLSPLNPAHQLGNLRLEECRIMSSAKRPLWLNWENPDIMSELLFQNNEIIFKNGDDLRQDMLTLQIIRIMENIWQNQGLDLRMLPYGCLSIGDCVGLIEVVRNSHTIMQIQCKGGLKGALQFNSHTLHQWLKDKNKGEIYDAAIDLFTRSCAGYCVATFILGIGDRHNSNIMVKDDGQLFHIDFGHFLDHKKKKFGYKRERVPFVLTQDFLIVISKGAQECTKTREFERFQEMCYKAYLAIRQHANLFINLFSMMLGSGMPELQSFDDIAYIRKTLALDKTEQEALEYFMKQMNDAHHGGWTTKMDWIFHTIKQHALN

[16] = molecular target: Fibroblast growth factor receptor 1 (Homo sapiens, UniProt P11362); assay: Inhibition of FGFR1 (unknown origin) assessed as [33P] incorporation in substrate by TopCount microplate scintillation counting analysis
Sequence of Fibroblast growth factor receptor 1 (P11362 whole entry): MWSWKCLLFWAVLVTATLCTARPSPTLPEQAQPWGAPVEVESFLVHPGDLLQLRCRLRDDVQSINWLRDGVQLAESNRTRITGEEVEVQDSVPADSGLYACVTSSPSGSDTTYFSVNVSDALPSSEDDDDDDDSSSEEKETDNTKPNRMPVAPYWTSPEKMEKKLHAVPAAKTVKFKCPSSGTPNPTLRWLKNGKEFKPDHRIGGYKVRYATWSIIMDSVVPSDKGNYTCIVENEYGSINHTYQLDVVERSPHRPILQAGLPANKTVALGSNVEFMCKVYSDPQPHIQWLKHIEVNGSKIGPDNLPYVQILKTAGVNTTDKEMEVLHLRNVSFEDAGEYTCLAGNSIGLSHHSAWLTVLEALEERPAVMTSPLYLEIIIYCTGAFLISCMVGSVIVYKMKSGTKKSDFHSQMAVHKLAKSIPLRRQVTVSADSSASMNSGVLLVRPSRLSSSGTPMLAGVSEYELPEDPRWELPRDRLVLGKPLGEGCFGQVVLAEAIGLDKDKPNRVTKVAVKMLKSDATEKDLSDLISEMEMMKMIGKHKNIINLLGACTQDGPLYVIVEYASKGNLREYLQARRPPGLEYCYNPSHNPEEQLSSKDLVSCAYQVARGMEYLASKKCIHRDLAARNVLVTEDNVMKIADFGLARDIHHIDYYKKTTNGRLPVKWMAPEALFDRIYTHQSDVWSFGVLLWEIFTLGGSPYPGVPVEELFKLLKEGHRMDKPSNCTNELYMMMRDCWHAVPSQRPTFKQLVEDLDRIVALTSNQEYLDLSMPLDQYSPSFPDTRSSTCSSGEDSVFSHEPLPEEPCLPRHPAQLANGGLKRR

[17] = molecular target: Serine/threonine-protein kinase B-raf (Homo sapiens, UniProt P15056, V600E); assay: Inhibition of B-Raf V600E mutant (unknown origin) assessed as [33P] incorporation in substrate by TopCount microplate scintillation counting analysis
Sequence of Serine/threonine-protein kinase B-raf (P15056 2-766 V600E limits assumed): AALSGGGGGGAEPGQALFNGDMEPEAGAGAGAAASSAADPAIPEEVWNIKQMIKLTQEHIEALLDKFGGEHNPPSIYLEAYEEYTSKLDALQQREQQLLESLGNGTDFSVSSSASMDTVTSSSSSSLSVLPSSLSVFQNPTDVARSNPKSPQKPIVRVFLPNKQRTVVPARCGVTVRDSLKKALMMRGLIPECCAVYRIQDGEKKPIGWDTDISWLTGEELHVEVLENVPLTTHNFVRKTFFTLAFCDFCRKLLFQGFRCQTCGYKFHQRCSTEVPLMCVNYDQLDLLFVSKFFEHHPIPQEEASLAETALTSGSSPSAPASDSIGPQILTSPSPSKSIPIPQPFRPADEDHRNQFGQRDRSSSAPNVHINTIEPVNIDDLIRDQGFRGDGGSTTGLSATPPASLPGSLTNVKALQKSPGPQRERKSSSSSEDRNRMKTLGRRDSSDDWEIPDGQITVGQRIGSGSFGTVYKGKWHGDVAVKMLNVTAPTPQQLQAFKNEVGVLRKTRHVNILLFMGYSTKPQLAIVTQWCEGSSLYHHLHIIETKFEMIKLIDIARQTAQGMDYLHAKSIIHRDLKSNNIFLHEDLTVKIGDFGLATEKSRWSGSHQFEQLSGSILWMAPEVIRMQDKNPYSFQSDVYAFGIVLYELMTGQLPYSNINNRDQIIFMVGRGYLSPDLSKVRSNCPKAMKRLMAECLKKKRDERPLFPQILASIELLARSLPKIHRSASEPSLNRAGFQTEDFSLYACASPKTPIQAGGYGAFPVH

[18] = molecular target: Mast/stem cell growth factor receptor Kit (Homo sapiens, UniProt P10721); assay: Inhibition of Kit (unknown origin) assessed as [33P] incorporation in substrate by TopCount microplate scintillation counting analysis
Sequence of Mast/stem cell growth factor receptor Kit (P10721 whole entry): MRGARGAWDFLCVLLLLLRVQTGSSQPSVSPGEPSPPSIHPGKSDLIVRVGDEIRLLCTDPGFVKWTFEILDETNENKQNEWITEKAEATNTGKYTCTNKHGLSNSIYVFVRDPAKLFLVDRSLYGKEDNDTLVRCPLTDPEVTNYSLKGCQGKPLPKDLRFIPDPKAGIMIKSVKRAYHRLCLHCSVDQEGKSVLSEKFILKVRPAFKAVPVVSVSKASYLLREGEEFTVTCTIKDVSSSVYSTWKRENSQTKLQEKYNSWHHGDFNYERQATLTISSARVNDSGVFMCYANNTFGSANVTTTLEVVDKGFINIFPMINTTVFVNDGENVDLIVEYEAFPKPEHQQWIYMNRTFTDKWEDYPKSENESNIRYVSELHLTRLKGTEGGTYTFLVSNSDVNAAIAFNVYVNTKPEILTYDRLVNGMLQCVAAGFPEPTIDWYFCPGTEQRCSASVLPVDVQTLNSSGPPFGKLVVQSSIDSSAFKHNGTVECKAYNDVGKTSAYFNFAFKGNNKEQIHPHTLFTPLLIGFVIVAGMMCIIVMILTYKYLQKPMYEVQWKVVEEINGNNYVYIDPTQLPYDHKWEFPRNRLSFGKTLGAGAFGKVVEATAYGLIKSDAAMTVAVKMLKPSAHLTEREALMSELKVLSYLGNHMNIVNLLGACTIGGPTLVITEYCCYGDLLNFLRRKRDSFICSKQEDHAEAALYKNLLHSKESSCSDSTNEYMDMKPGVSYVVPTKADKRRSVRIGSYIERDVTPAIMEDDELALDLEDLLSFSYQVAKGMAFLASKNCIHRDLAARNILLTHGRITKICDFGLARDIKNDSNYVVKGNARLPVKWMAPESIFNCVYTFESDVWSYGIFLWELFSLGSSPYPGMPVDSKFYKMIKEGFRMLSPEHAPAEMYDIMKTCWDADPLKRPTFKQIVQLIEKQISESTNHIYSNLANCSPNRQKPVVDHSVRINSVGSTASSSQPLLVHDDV

With `COc1ccc(Oc2cc(C)c(-c3csc(NC(=O)c4ccnc(F)c4)n3)c(C)c2)cc1` the IC50 (MDA-MB-468 [1]) was 0.04 µM, the clearance [2] was 1.22 mL/min/kg and the half-life at 1 µM [3] was 5.67 h. The T/C (MDA-MB-231 [4]) was 57%, the Activity (Mus musculus) was less than 5% and the Activity [5] was “inactive”. The inhibition [6] was “Active”, the Activity (MDA-MB-468 [7]) was 29.1% and the Activity (MDA-MB-468 [8]) was 21.8%. The Activity (MDA-MB-468 [9]) was 20%, the Activity (HeLa [10]) was “Active” and the Activity (HeLa [11]) was “Active”. The GI50 (U-937) was 0.0296 µM, the GI50 (MDA-MB-231 [12]) was 0.0398 µM and the GI50 [13] was greater than 9 µM. It also gave an IC50 [14] greater than 10 µM, an IC50 (Aurora kinase A) greater than 10 µM and an IC50 [15] greater than 10 µM. It also gave an IC50 [16] greater than 10 µM, an IC50 [17] greater than 10 µM and an IC50 [18] greater than 10 µM.
